Test [1] deals with T1, Angiotensin II receptor (AT-1) type-1 (Rattus norvegicus, UniProt P29089+P25095).
T1 sequence (P29089 whole entry): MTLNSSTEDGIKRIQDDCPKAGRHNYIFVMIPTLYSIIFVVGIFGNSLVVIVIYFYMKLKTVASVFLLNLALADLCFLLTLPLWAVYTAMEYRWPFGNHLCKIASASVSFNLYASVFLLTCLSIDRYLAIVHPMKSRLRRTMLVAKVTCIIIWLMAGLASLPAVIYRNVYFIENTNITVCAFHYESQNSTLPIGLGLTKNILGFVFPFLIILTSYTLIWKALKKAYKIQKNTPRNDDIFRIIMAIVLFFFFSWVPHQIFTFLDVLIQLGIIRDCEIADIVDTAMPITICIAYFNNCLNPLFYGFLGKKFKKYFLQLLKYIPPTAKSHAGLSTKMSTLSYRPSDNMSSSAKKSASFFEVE
T1 sequence (P25095 whole entry): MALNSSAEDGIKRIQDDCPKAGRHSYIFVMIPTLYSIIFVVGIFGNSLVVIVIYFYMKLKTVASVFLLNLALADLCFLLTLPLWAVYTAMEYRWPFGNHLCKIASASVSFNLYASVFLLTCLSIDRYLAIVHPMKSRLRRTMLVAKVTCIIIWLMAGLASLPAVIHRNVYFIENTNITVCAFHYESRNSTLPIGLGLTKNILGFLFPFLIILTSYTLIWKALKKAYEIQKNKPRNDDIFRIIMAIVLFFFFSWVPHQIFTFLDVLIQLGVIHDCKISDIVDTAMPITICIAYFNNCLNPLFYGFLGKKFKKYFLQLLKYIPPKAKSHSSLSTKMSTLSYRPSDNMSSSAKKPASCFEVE
In words: Inhibitory concentration against binding of [125I]angiotensin II to rat liver expressing Angiotensin II receptor. Summed up:
(§1)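 Rat liver membranes homogenized in 10 mM HEPES pH 7.4 with protease inhibitors, captopril and PMSF. Nonspecific binding defined with 1.0 µM saralasin. No BSA. IC50 by nonlinear fit to mass-action equation from at least five or six concentrations.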

The subject of test [2] is Rattus norvegicus. In words: Effect on mean arterial pressure after oral dosing at 10 mg/kg to renal hypertensive rats. It is filed as functional, Artery. Summed up: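 Male Sprague-Dawley rats, bilateral renal artery clipping at 5 weeks, used 10-12 weeks later; aortic cannula to neck, 48 h recovery; rats with mean BP <150 mmHg excluded. Compound suspended in 0.5% methocel in water, oral gavage 10 mg/kg in 2 mL/kg to conscious rats (n = 5-6). BP and heart rate recorded continuously, averaged over 30-min intervals.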

Test [3] deals with Rattus norvegicus. Kind of test: Tested in vivo for effective dose (iv) that produces inhibition of pressor response to Angiotensin II in conscious normotensive rats. It is filed as functional.
For test [4], the target named is T1, Angiotensin II receptor (AT-1) type-1. Kind of test: Tested for inhibitory concentration against AT1 receptor binding affinity in rat liver. In a few lines:
as §1

Regarding `CCCCc1nc(-n2cccc2C(=O)C(F)(F)F)c(C(=O)OC)n1Cc1ccc(-c2ccccc2-c2nn[nH]n2)cc1`, the IC50 in test [1] was found to be 3.57 nM. Moreover, the “Change in BP” value in test [2] is given as -19.
For `CCCCc1nc(-n2cccc2)c(C(=O)O)n1Cc1ccc(-c2ccccc2-c2nn[nH]n2)cc1`, the IC50 in test [1] is recorded as 1.57 nM. Besides, in test [3], the ED50 was found to be 38 µg/min/kg. In addition, the “Change in BP” value in test [2] is recorded as -27.
As for `CCCc1nc(-n2cccc2C(O)C(F)(F)F)c(C(=O)O)n1Cc1ccc(-c2ccccc2-c2nn[nH]n2)cc1` (stereo not given), the IC50 in test [1] amounted to 1.04 nM.
As for `CCCc1nc(-n2cccc2)c(/C=C/C(=O)O)n1Cc1ccc(-c2ccccc2-c2nn[nH]n2)cc1`, in test [1], the IC50 was 4 nM.
With `CCCc1nc(-n2ccc(C(=O)O)c2)c(C(=O)O)n1Cc1ccc(-c2ccccc2-c2nn[nH]n2)cc1`, the IC50 in test [1] was determined as 25.1 nM.
With `CCCc1nc(-n2cccc2C(=O)C(F)(F)F)c(C(=O)OC)n1Cc1ccc(-c2ccccc2-c2nn[nH]n2)cc1`, the IC50 in test [1] was found to be 3.64 nM. Moreover, the ED50 in test [3] amounted to 36 µg/min/kg. In addition, the “Change in BP” value in test [2] is recorded as -28.
In test [1], `CCCc1nc(-n2cccc2C(=O)O)c(C(=O)O)n1Cc1ccc(-c2ccccc2-c2nn[nH]n2)cc1` registered an IC50 of 11.2 nM.
Same read-out and setting: in the case of `CCCCc1nc(-n2cccc2)c(C(=O)c2ccccc2)n1Cc1ccc(-c2ccccc2-c2nn[nH]n2)cc1` it was 23.3 nM.
The same measure, in the same setting: for `CCCc1nc(-n2c(C)ccc2C)c(CO)n1Cc1ccc(-c2ccccc2-c2nn[nH]n2)cc1` the value was 23.8 nM.
Still for that read-out and setting: in the case of `CCCc1nc(-n2ccc(C(=O)OC)c2C)c(C(=O)O)n1Cc1ccc(-c2ccccc2-c2nn[nH]n2)cc1` it was 1.37 nM.
As for `CCCc1nc(-n2cccc2C(=O)C(F)(F)F)c(C(=O)O)n1Cc1ccc(-c2ccccc2-c2nn[nH]n2)cc1`, the IC50 in test [1] came to 0.58 nM. The molecule also came in with an ED50 in test [3] of 6.23 µg/min/kg. Besides, in test [2], the “Change in BP” value is -29.
In test [1], `Cc1ccc(C)n1-c1nc(C2CC2)n(Cc2ccc(-c3ccccc3-c3nn[nH]n3)cc2)c1C(=O)O` came in with an IC50 of 2.81 nM. In test [2], the “Change in BP” value was -11.
In turn, `CCCc1nc(-n2c(Cl)ccc2Cl)c(C(=O)O)n1Cc1ccc(-c2ccccc2-c2nn[nH]n2)cc1` had an IC50 in test [1] of 0.14 nM.
`CCCc1nc(-n2c(C)ccc2C)c(/C=C/C(=O)O)n1Cc1ccc(-c2ccccc2-c2nn[nH]n2)cc1`: the half-maximal inhibitory concentration (IC50) in test [1] stood at 3.32 nM. The molecule further displayed a median effective dose (ED50) in test [3] of 16.4 µg/min/kg. Also, the “Change in BP” value in test [2] is -8.
The molecule `CCCc1nc(-n2c(C)ccc2C)c(C(=O)OC)n1Cc1ccc(-c2ccccc2-c2nn[nH]n2)cc1` had an IC50 in test [1] of 20.9 nM. Also, the “Change in BP” value in test [2] was -8.
For the molecule `CCCc1nc(-n2c(C)ccc2C)c(C(=O)O)n1Cc1ccc(-c2ccccc2-c2nn[nH]n2)cc1`, the IC50 in test [1] was 0.82 nM. In addition, the “Change in BP” value in test [2] is reported as -26.
In turn, `CCCc1nc(-n2c(C)ccc2CCC)c(C(=O)OC)n1Cc1ccc(-c2ccccc2-c2nn[nH]n2)cc1` had an IC50 in test [1] of 15.1 nM. That is a double-digit nanomolar value.
Take `CCCc1nc(-n2ccc(C(=O)OCC)c2)c(C(=O)OC)n1Cc1ccc(-c2ccccc2-c2nn[nH]n2)cc1`: in test [1], the IC50 stood at 158 nM.
Same read-out and setting: in the case of `CCCCc1nc(-n2cccc2)c(C#N)n1Cc1ccc(-c2ccccc2-c2nn[nH]n2)cc1` it was 209 nM; in that of `CCCc1nc(-n2c(C)ccc2C)c(C#N)n1Cc1ccc(-c2ccccc2-c2nn[nH]n2)cc1`, 188 nM; in that of `CCCc1nc(-n2c(Cl)ccc2Cl)c(C(=O)OCC)n1Cc1ccc(-c2ccccc2-c2nn[nH]n2)cc1`, 3.93 nM.
Molecule `CCCc1nc(C(F)(F)C(F)(F)F)c(C(=O)O)n1Cc1ccc(-c2ccccc2-c2nn[nH]n2)cc1` showed an IC50 in test [4] of 3.4 nM.
Take `CCCCc1nc(-n2cccc2C(=O)C(F)(F)F)c(C(=O)O)n1Cc1ccc(-c2ccccc2-c2nn[nH]n2)cc1`: the half-maximal inhibitory concentration (IC50) in test [1] is 2.37 nM. In test [2], the “Change in BP” value is on record as -16.
The molecule `CCCc1nc(-n2cccc2)c(C#N)n1Cc1ccc(-c2ccccc2-c2nn[nH]n2)cc1` had an IC50 in test [1] of 332 nM. That is a sub-micromolar value.
On the same count and under the same terms, for `CCCc1nc(-n2cccc2C(=O)O)c(C#N)n1Cc1ccc(-c2ccccc2-c2nn[nH]n2)cc1` the value was 103 nM.
Still for that read-out and setting: in the case of `CCCc1nc(-n2cccc2C(=O)O)c(C(N)=O)n1Cc1ccc(-c2ccccc2-c2nn[nH]n2)cc1` it was 8.76 nM.
`CCCc1nc(-n2cccc2)c(C(=O)O)n1Cc1ccc(-c2ccccc2-c2nn[nH]n2)cc1` displayed an IC50 in test [1] of 1.71 nM. The ED50 in test [3] came out at 27 µg/min/kg. Further, the “Change in BP” value in test [2] is -25.
The molecule `CCCc1nc(-n2ccc(C(=O)O)c2C)c(C(=O)O)n1Cc1ccc(-c2ccccc2-c2nn[nH]n2)cc1` came in with an IC50 in test [1] of 11 nM.
Still for that read-out and setting: for `CCCc1nc(-n2cccc2C(O)C(F)(F)F)c(C#N)n1Cc1ccc(-c2ccccc2-c2nn[nH]n2)cc1` (stereo not given) the value was 233 nM; for `CCCc1nc(-n2cccc2)c(/C=C(\C)C(=O)O)n1Cc1ccc(-c2ccccc2-c2nn[nH]n2)cc1`, 2.5 nM.
In turn, `CCCc1nc(-n2cccc2C(=O)OC)c(C#N)n1Cc1ccc(-c2ccccc2-c2nn[nH]n2)cc1` displayed an IC50 in test [1] of 53.3 nM.
`CCCc1nc(-n2cccc2C(=O)C(F)(F)F)c(C#N)n1Cc1ccc(-c2ccccc2-c2nn[nH]n2)cc1` gave a half-maximal inhibitory concentration (IC50) in test [1] of 171 nM.
With `CCCc1nc(-n2cccc2)c(C(=O)OCC)n1Cc1ccc(-c2ccccc2-c2nn[nH]n2)cc1`, in test [1], the 50% inhibitory concentration (IC50) is 12.2 nM. Besides, the “Change in BP” value in test [2] is recorded as -22.
`CCCc1nc(-n2c(C)ccc2C)c(/C=C/C(=O)OC)n1Cc1ccc(-c2ccccc2-c2nn[nH]n2)cc1`: in test [1], the IC50 was determined as 21.6 nM.
In turn, `CCCc1nc(-n2ccc(C(=O)OCC)c2)c(C(=O)O)n1Cc1ccc(-c2ccccc2-c2nn[nH]n2)cc1` returned a half-inhibitory concentration (IC50) in test [1] of 22 nM. This IC50 and that of the molecule before are within 1.5-fold of each other.
Same read-out and setting: in the case of `CCCCc1nc(-n2cccc2)cn1Cc1ccc(-c2ccccc2-c2nn[nH]n2)cc1` it was 27 nM.
Regarding `CCCc1nc(-n2cccc2)c(/C=C(\C)C(=O)OCC)n1Cc1ccc(-c2ccccc2-c2nn[nH]n2)cc1`, in test [1], the IC50 came out at 2.8 nM. Also, the “Change in BP” value in test [2] is reported as -12.
As for `COC(=O)c1c(-n2c(C)ccc2C)nc(C2CC2)n1Cc1ccc(-c2ccccc2-c2nn[nH]n2)cc1`, the half-inhibitory concentration (IC50) in test [1] turned out to be 65.5 nM.
In test [1], `CCCc1nc(-n2cccc2)cn1Cc1ccc(-c2ccccc2-c2nn[nH]n2)cc1` registered an IC50 of 5.6 nM.
Consider `CCCc1nc(-n2cccc2C=O)c(C(=O)O)n1Cc1ccc(-c2ccccc2-c2nn[nH]n2)cc1`, for which, in test [1], the 50% inhibitory concentration (IC50) is listed as 0.8 nM.
For the molecule `CCCc1nc(-n2c(C)ccc2CCC)c(C(=O)O)n1Cc1ccc(-c2ccccc2-c2nn[nH]n2)cc1`, in test [1], the IC50 was determined as 0.9 nM. Further, the Change in BP in test [2] was -6.
For the molecule `CCCc1nc(-n2ccc(C(=O)OC)c2C)c(C(=O)OC)n1Cc1ccc(-c2ccccc2-c2nn[nH]n2)cc1`, in test [1], the IC50 is 18.8 nM.
In test [1], `CCCc1nc(-n2c(C)ccc2C)c(C=O)n1Cc1ccc(-c2ccccc2-c2nn[nH]n2)cc1` had an IC50 of 13.7 nM.
`CCCCc1nc(Cl)c(C(=O)O)n1Cc1ccc(-c2ccccc2-c2nn[nH]n2)cc1` [CARBOXYLIC ACID METABOLITE] returned an ED50 in test [3] of 13.6 µg/min/kg. Further, the “Change in BP” value in test [2] is listed as -22.
For `CCCCc1nc(Cl)c(CO)n1Cc1ccc(-c2ccccc2-c2nnn[nH]2)cc1` [LOSARTAN] the same measures were 75.9 µg/min/kg and -27.

In general, IC50 refers to the concentration needed to halve the response being measured. Low values mean greater potency in that assay, high ones weaker potency in that assay. In general, ED50 refers to the dose at which the effect has come halfway, by size or by number of responders. A low value points to an effect at a small dose.

The values are drawn from ChEMBL document CHEMBL1127049, “Nonpeptide angiotensin II receptor antagonists. 2. Design, synthesis, and structure-activity relationships of 2-alkyl-4-(1H-pyrrol-1-yl)-1H-imidazole derivatives: profile of 2-propyl-1-[[2'-(1H-tetrazol-5-yl)-[1,1' -biphenyl]-4-yl]-methyl]-4-[2-(trifluoroacetyl)-1H-pyrrol-1-yl]-1H- …” (J Med Chem, 1993).
